In ChEMBL document CHEMBL4425110, “ICI 56,780 Optimization: Structure-Activity Relationship Studies of 7-(2-Phenoxyethoxy)-4(1H)-quinolones with Antimalarial Activity” (J Med Chem, 2016):

Test system: not listed separately
Test: Liver blood index, ratio of EC50 for Plasmodium falciparum TM90-C2B to EC50 for Plasmodium berghei
Format: functional
Procedure, shortened: (§1)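 Liver-stage EC50 measured in vitro against P. berghei. Liver blood index is the blood-stage EC50 divided by the P. berghei EC50, using either W2 or TM90-C2B as the blood-stage strain.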

SMILES	Ratio EC50
COC(=O)c1c[nH]c2cc(OCCOc3ccccc3)c(OC)cc2c1=O	0.634
CCCCc1ccc2[nH]cc(C(=O)OC)c(=O)c2c1	271
CCCCc1cc2c(=O)c(C#N)c[nH]c2cc1OCCOc1ccccc1	521
CCCCc1cc2c(=O)c(Br)c[nH]c2cc1OCCOc1ccccc1	2.6
CCCCc1cc2c(=O)c(C(=O)O)c[nH]c2cc1OCCOc1ccccc1	4160
CCCCc1cc2c(=O)c(I)c[nH]c2cc1OCCOc1ccccc1	2.37
CCCCc1cc2c(=O)c(C(=O)NC)c[nH]c2cc1OCCOc1ccccc1	1390
COC(=O)c1c[nH]c2ccc(Cl)cc2c1=O	1760
CCCCc1cc2c(=O)cc[nH]c2cc1OCCOc1ccccc1	73.9
CCc1cc2c(=O)c(C(=O)OC)c[nH]c2cc1OCCOc1ccccc1	88.6
COC(=O)c1c[nH]c2ccccc2c1=O	1810
CCCCc1cc2c(=O)c(C(=O)OCC)c[nH]c2cc1OCCOc1ccccc1	14300
COC(=O)c1c[nH]c2cc(OCCOc3ccccc3)c(Br)cc2c1=O	2520
COC(=O)c1c[nH]c2cc(OCCOc3ccccc3)ccc2c1=O	257
CCCCc1cc2c(=O)c(C(=O)N(C)C)c[nH]c2cc1OCCOc1ccccc1	> 27.7
COC(=O)c1c[nH]c2cc(OCCOc3ccccc3)c(C)cc2c1=O	3.28
CCCCc1cc2c(=O)c(Cl)c(C)[nH]c2cc1OCCOc1ccccc1	6.03

Test system: Plasmodium falciparum
Test: Antimalarial activity against Plasmodium falciparum TM90-C2B
Format: functional, organism-based

SMILES	EC50 [nM]
COC(=O)c1c[nH]c2cc(OCCOc3ccccc3)c(OC)cc2c1=O	11.1
CCCCc1ccc2[nH]cc(C(=O)OC)c(=O)c2c1	222
CCCCc1cc2c(=O)c(C#N)c[nH]c2cc1OCCOc1ccccc1	3170
CCCCc1cc2c(=O)c(Br)c[nH]c2cc1OCCOc1ccccc1	48.7
CCCCc1cc2c(=O)c(C(=O)O)c[nH]c2cc1OCCOc1ccccc1	1110
CCCCc1cc2c(=O)c(I)c[nH]c2cc1OCCOc1ccccc1	6.04
CCCCc1cc2c(=O)c(C(=O)NC)c[nH]c2cc1OCCOc1ccccc1	3980
COC(=O)c1c[nH]c2ccc(Cl)cc2c1=O	82200
CCCCc1cc2c(=O)cc[nH]c2cc1OCCOc1ccccc1	430
CCc1cc2c(=O)c(C(=O)OC)c[nH]c2cc1OCCOc1ccccc1	65.3
COC(=O)c1c[nH]c2ccccc2c1=O	6590
CCCCc1cc2c(=O)c(C(=O)OCC)c[nH]c2cc1OCCOc1ccccc1	100
COC(=O)c1c[nH]c2cc(OCCOc3ccccc3)c(Br)cc2c1=O	847
COC(=O)c1c[nH]c2cc(OCCOc3ccccc3)ccc2c1=O	73.6
CCCCc1cc2c(=O)c(C(=O)N(C)C)c[nH]c2cc1OCCOc1ccccc1	> 6120
COC(=O)c1c[nH]c2cc(OCCOc3ccccc3)c(C)cc2c1=O	499
CCCCc1cc2c(=O)c(Cl)c(C)[nH]c2cc1OCCOc1ccccc1	67.7

Test system: not listed separately
Test: Liver blood index, ratio of EC50 for Plasmodium falciparum W2 to EC50 for Plasmodium berghei
Format: functional
Procedure, shortened: as §1

SMILES	Ratio EC50
COC(=O)c1c[nH]c2cc(OCCOc3ccccc3)c(OC)cc2c1=O	0.396
CCCCc1ccc2[nH]cc(C(=O)OC)c(=O)c2c1	1.93
CCCCc1cc2c(=O)c(C#N)c[nH]c2cc1OCCOc1ccccc1	15.7
CCCCc1cc2c(=O)c(Br)c[nH]c2cc1OCCOc1ccccc1	0.248
CCCCc1cc2c(=O)c(C(=O)O)c[nH]c2cc1OCCOc1ccccc1	240
CCCCc1cc2c(=O)c(I)c[nH]c2cc1OCCOc1ccccc1	0.482
CCCCc1cc2c(=O)c(C(=O)NC)c[nH]c2cc1OCCOc1ccccc1	4.63
COC(=O)c1c[nH]c2ccc(Cl)cc2c1=O	13.2
CCCCc1cc2c(=O)cc[nH]c2cc1OCCOc1ccccc1	56.4
CCc1cc2c(=O)c(C(=O)OC)c[nH]c2cc1OCCOc1ccccc1	0.626
COC(=O)c1c[nH]c2ccccc2c1=O	54.8
CCCCc1cc2c(=O)c(C(=O)OCC)c[nH]c2cc1OCCOc1ccccc1	19.6
COC(=O)c1c[nH]c2cc(OCCOc3ccccc3)c(Br)cc2c1=O	13.3
COC(=O)c1c[nH]c2cc(OCCOc3ccccc3)ccc2c1=O	9.79
CCCCc1cc2c(=O)c(C(=O)N(C)C)c[nH]c2cc1OCCOc1ccccc1	0.46
COC(=O)c1c[nH]c2cc(OCCOc3ccccc3)c(C)cc2c1=O	0.013
CCCCc1cc2c(=O)c(Cl)c(C)[nH]c2cc1OCCOc1ccccc1	0.616

Test system: J774
Test: Cytotoxicity against mouse J774 cells
Format: cell-based

SMILES	EC50 [nM]
COC(=O)c1c[nH]c2cc(OCCOc3ccccc3)c(OC)cc2c1=O	> 20000
CCCCc1ccc2[nH]cc(C(=O)OC)c(=O)c2c1	> 20000
CCCCc1cc2c(=O)c(C#N)c[nH]c2cc1OCCOc1ccccc1	> 20000
CCCCc1cc2c(=O)c(Br)c[nH]c2cc1OCCOc1ccccc1	8070
CCCCc1cc2c(=O)c(C(=O)O)c[nH]c2cc1OCCOc1ccccc1	> 20000
CCCCc1cc2c(=O)c(I)c[nH]c2cc1OCCOc1ccccc1	> 10000
CCCCc1cc2c(=O)c(C(=O)NC)c[nH]c2cc1OCCOc1ccccc1	> 20000
COC(=O)c1c[nH]c2ccc(Cl)cc2c1=O	> 20000
CCCCc1cc2c(=O)cc[nH]c2cc1OCCOc1ccccc1	> 20000
CCc1cc2c(=O)c(C(=O)OC)c[nH]c2cc1OCCOc1ccccc1	> 20000
COC(=O)c1c[nH]c2ccccc2c1=O	> 20000
CCCCc1cc2c(=O)c(C(=O)OCC)c[nH]c2cc1OCCOc1ccccc1	> 20000
COC(=O)c1c[nH]c2cc(OCCOc3ccccc3)c(Br)cc2c1=O	> 20000
COC(=O)c1c[nH]c2cc(OCCOc3ccccc3)ccc2c1=O	> 20000
CCCCc1cc2c(=O)c(C(=O)N(C)C)c[nH]c2cc1OCCOc1ccccc1	15300
COC(=O)c1c[nH]c2cc(OCCOc3ccccc3)c(C)cc2c1=O	> 20000
CCCCc1cc2c(=O)c(Cl)c(C)[nH]c2cc1OCCOc1ccccc1	> 10000

Test system: Plasmodium falciparum
Test: Resistance index, ratio of EC50 for Plasmodium falciparum TM90-C2B to EC50 for Plasmodium falciparum W2
Format: functional

SMILES	Ratio EC50
COC(=O)c1c[nH]c2cc(OCCOc3ccccc3)c(OC)cc2c1=O	1.6
CCCCc1ccc2[nH]cc(C(=O)OC)c(=O)c2c1	141
CCCCc1cc2c(=O)c(C#N)c[nH]c2cc1OCCOc1ccccc1	32.6
CCCCc1cc2c(=O)c(Br)c[nH]c2cc1OCCOc1ccccc1	10.5
CCCCc1cc2c(=O)c(C(=O)O)c[nH]c2cc1OCCOc1ccccc1	17.3
CCCCc1cc2c(=O)c(I)c[nH]c2cc1OCCOc1ccccc1	4.91
CCCCc1cc2c(=O)c(C(=O)NC)c[nH]c2cc1OCCOc1ccccc1	299
COC(=O)c1c[nH]c2ccc(Cl)cc2c1=O	134
CCCCc1cc2c(=O)cc[nH]c2cc1OCCOc1ccccc1	1.31
CCc1cc2c(=O)c(C(=O)OC)c[nH]c2cc1OCCOc1ccccc1	142
COC(=O)c1c[nH]c2ccccc2c1=O	33
CCCCc1cc2c(=O)c(C(=O)OCC)c[nH]c2cc1OCCOc1ccccc1	699
COC(=O)c1c[nH]c2cc(OCCOc3ccccc3)c(Br)cc2c1=O	189.5
COC(=O)c1c[nH]c2cc(OCCOc3ccccc3)ccc2c1=O	26.3
CCCCc1cc2c(=O)c(C(=O)N(C)C)c[nH]c2cc1OCCOc1ccccc1	>108
COC(=O)c1c[nH]c2cc(OCCOc3ccccc3)c(C)cc2c1=O	248
CCCCc1cc2c(=O)c(Cl)c(C)[nH]c2cc1OCCOc1ccccc1	9.79

Test system: Plasmodium falciparum
Test: Antimalarial activity against Plasmodium falciparum W2
Format: functional, organism-based

SMILES	EC50 [nM]
COC(=O)c1c[nH]c2cc(OCCOc3ccccc3)c(OC)cc2c1=O	6.93
CCCCc1ccc2[nH]cc(C(=O)OC)c(=O)c2c1	1.58
CCCCc1cc2c(=O)c(C#N)c[nH]c2cc1OCCOc1ccccc1	97.2
CCCCc1cc2c(=O)c(Br)c[nH]c2cc1OCCOc1ccccc1	4.64
CCCCc1cc2c(=O)c(C(=O)O)c[nH]c2cc1OCCOc1ccccc1	64
CCCCc1cc2c(=O)c(I)c[nH]c2cc1OCCOc1ccccc1	1.23
CCCCc1cc2c(=O)c(C(=O)NC)c[nH]c2cc1OCCOc1ccccc1	13.3
COC(=O)c1c[nH]c2ccc(Cl)cc2c1=O	614
CCCCc1cc2c(=O)cc[nH]c2cc1OCCOc1ccccc1	328
CCc1cc2c(=O)c(C(=O)OC)c[nH]c2cc1OCCOc1ccccc1	0.461
COC(=O)c1c[nH]c2ccccc2c1=O	200
CCCCc1cc2c(=O)c(C(=O)OCC)c[nH]c2cc1OCCOc1ccccc1	0.143
COC(=O)c1c[nH]c2cc(OCCOc3ccccc3)c(Br)cc2c1=O	4.47
COC(=O)c1c[nH]c2cc(OCCOc3ccccc3)ccc2c1=O	2.8
CCCCc1cc2c(=O)c(C(=O)N(C)C)c[nH]c2cc1OCCOc1ccccc1	56.7
COC(=O)c1c[nH]c2cc(OCCOc3ccccc3)c(C)cc2c1=O	2.01
CCCCc1cc2c(=O)c(Cl)c(C)[nH]c2cc1OCCOc1ccccc1	6.92

Test system: Plasmodium berghei
Test: Antimalarial activity against Plasmodium berghei
Format: functional, organism-based
Procedure, shortened: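 In vitro liver-stage (exoerythrocytic) assay against P. berghei; the value is the EC50 (nM).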

SMILES	EC50 [nM]
COC(=O)c1c[nH]c2cc(OCCOc3ccccc3)c(OC)cc2c1=O	17.5
CCCCc1ccc2[nH]cc(C(=O)OC)c(=O)c2c1	0.819
CCCCc1cc2c(=O)c(C#N)c[nH]c2cc1OCCOc1ccccc1	6.09
CCCCc1cc2c(=O)c(Br)c[nH]c2cc1OCCOc1ccccc1	18.7
CCCCc1cc2c(=O)c(C(=O)O)c[nH]c2cc1OCCOc1ccccc1	0.267
CCCCc1cc2c(=O)c(I)c[nH]c2cc1OCCOc1ccccc1	2.55
CCCCc1cc2c(=O)c(C(=O)NC)c[nH]c2cc1OCCOc1ccccc1	2.87
COC(=O)c1c[nH]c2ccc(Cl)cc2c1=O	46.6
CCCCc1cc2c(=O)cc[nH]c2cc1OCCOc1ccccc1	5.82
CCc1cc2c(=O)c(C(=O)OC)c[nH]c2cc1OCCOc1ccccc1	0.737
COC(=O)c1c[nH]c2ccccc2c1=O	3.65
CCCCc1cc2c(=O)c(C(=O)OCC)c[nH]c2cc1OCCOc1ccccc1	0.007
COC(=O)c1c[nH]c2cc(OCCOc3ccccc3)c(Br)cc2c1=O	0.336
COC(=O)c1c[nH]c2cc(OCCOc3ccccc3)ccc2c1=O	0.286
CCCCc1cc2c(=O)c(C(=O)N(C)C)c[nH]c2cc1OCCOc1ccccc1	122
COC(=O)c1c[nH]c2cc(OCCOc3ccccc3)c(C)cc2c1=O	152
CCCCc1cc2c(=O)c(Cl)c(C)[nH]c2cc1OCCOc1ccccc1	11.2
